What was measured:
[1] = molecular target: T1, Alpha-1D adrenergic receptor (Rattus norvegicus) (UniProt P23944); experiment: Antagonistic activity at ADRA1D in rat thoracic aorta; format: functional, tissue-based
T1 sequence (whole entry): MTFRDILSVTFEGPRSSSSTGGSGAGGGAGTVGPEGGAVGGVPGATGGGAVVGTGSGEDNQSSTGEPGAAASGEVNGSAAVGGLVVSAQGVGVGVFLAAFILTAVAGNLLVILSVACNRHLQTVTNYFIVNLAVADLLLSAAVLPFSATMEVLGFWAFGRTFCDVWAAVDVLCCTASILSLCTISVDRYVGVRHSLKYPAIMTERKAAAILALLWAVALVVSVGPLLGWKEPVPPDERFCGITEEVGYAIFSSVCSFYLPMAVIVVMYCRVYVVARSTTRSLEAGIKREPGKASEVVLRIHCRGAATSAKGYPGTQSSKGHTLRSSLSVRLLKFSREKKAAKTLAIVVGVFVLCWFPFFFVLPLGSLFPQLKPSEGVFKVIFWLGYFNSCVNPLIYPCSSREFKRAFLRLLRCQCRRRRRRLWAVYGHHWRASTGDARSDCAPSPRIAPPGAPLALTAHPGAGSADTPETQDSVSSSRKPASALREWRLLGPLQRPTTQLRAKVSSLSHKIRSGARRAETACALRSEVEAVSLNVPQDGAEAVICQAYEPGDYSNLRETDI
How it was run: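 Antagonism in isolated rat tissues: prostatic vas deferens (α1A), spleen (α1B), thoracic aorta (α1D). Each compound tested at a single concentration, and each concentration was investigated at least four times. pKb was calculated by the van Rossum method. pA2 was derived from Arunlakshana–Schild plots. WB4101 was used as the standard.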

[2] = molecular target: Alpha adrenergic receptor 1A and 1D (Rattus norvegicus) (UniProt P23944+P43140); experiment: Selectivity for ADRA1D over ADRA1A; format: protein assay
How it was run: (§1)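 Subtype selectivity is the antilog of the difference between the pKb values at α1A, α1B and α1D, measured in isolated rat prostatic vas deferens, spleen and thoracic aorta.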

Rattus norvegicus = organism: Rattus norvegicus; experiment: Selectivity for ADRA1D over ADRA1B; how it was run: as §1
[3] = molecular target: Alpha adrenergic receptor 1A and 1B (Rattus norvegicus) (UniProt P15823+P43140); experiment: Selectivity for ADRA1B over ADRA1A; format: protein assay; how it was run: as §1
[4] = molecular target: T2, 5-hydroxytryptamine receptor 1A (Homo sapiens, UniProt P08908); experiment: Binding affinity to 5HT1A
T2 sequence (P08908 whole entry): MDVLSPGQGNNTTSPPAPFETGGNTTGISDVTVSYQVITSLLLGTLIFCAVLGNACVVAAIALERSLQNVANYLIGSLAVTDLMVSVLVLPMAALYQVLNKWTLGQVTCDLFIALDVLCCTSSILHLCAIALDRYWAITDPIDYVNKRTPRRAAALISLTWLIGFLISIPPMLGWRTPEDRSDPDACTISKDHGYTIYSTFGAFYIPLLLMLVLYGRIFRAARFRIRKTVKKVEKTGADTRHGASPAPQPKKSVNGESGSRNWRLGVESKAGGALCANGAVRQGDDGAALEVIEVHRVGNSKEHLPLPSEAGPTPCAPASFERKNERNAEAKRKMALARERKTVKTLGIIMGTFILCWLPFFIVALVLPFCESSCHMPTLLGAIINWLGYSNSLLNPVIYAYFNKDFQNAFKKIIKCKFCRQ

D(1A) dopamine receptor = D(1A) dopamine receptor (Homo sapiens, UniProt P21728); experiment: Binding affinity to dopamine D1 receptor
Homo sapiens [5] = organism: Homo sapiens; experiment: Selectivity for 5HT1A over adrenergic alpha-1 receptor
How it was run: (§2)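 Selectivity is the ratio of Ki at 5-HT1A, D1 or D2 to Ki at α1. Ki values are means (±SD) of three separate experiments.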

Homo sapiens [6] = organism: Homo sapiens; experiment: Selectivity for dopamine D1 over adrenergic alpha-1 receptor; how it was run: as §2
[7] = Selectivity for dopamine D2 over adrenergic alpha-1 receptor; how it was run: as §2

Chain of D(1A) dopamine receptor (P21728 whole entry): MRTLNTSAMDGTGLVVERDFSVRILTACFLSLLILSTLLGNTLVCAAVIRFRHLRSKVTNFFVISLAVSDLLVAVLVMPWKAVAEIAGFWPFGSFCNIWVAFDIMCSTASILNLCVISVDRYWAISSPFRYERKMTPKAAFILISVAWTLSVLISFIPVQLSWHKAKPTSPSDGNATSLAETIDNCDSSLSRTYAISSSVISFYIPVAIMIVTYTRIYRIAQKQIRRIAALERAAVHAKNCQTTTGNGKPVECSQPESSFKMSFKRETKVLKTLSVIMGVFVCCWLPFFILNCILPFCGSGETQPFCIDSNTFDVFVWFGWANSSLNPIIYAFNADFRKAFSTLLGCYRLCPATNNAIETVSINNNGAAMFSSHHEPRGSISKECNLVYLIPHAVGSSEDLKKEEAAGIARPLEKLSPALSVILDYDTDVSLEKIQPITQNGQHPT
Chain of Alpha adrenergic receptor 1A and 1B (Rattus norvegicus) (P15823 whole entry, looked up): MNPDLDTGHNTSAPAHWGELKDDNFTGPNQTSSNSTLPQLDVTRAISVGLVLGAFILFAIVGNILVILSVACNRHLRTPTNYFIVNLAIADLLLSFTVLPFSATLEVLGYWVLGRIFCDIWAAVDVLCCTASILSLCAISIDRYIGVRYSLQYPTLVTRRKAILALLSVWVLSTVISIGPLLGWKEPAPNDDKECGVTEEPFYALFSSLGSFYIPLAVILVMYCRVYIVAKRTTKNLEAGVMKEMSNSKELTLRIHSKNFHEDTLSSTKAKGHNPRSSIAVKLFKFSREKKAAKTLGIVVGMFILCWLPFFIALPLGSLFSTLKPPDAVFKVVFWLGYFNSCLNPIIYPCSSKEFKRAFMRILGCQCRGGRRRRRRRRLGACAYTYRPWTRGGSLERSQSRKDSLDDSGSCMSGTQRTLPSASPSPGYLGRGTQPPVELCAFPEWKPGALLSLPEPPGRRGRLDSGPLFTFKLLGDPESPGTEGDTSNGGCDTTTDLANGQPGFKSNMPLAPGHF
Chain of Alpha adrenergic receptor 1A and 1B (Rattus norvegicus) (P43140 whole entry, looked up): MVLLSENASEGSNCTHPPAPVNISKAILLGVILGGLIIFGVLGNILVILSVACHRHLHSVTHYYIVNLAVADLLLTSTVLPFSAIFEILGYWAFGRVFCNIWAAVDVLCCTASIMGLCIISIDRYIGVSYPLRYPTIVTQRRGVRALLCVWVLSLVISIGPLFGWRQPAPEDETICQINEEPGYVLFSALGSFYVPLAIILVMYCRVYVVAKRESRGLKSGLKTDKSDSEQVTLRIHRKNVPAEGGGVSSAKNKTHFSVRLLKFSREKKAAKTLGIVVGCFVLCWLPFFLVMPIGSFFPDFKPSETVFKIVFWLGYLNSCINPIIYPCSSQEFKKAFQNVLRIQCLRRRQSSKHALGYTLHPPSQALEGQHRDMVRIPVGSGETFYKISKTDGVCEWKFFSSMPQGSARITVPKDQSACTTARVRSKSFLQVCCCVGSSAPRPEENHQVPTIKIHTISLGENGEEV
Chain of Alpha adrenergic receptor 1A and 1D (Rattus norvegicus) (P43140 whole entry, looked up, one chain of several): as the sequence (P43140 whole entry, looked up) above

Row | pKb [1] | Ratio pKb [2] | Ratio pKb (Rattus norvegicus) | Ratio pKb [3] | Ki [4] [nM] | Ki (D(1A) dopamine receptor) [nM] | Ratio Ki (Homo sapiens [5]) | Ratio Ki (Homo sapiens [6]) | Ratio Ki [7] | SMILES
1 | 7.69 | 2 | 0.5 | 4 | 1070 | 272 | 65 | 17 | 10 | COc1ccc(-c2cc3c(=O)n(CCN4CCN(c5ccccc5Cl)CC4)c(=O)[nH]c3[nH]2)cc1
2 | 7.78 | 3 | 2 | 2 | 1810 | 389 | 155 | 33 | 147 | Cc1ccc(-c2cc3c(=O)n(CCN4CCN(c5ccccc5Cl)CC4)c(=O)[nH]c3[nH]2)cc1
3 | 7.66 | 18 | 10 | 2 | 1510 | 544 | 573 | 206 | 898 | O=c1[nH]c2[nH]c(-c3ccc(Cl)cc3)cc2c(=O)n1CCN1CCN(c2ccccc2Cl)CC1

Row | SMILES | pKb [1] | Ratio pKb [2] | Ratio pKb (Rattus norvegicus) | Ratio pKb [3] | Ki [4] [nM] | Ki (D(1A) dopamine receptor) [nM] | Ratio Ki (Homo sapiens [5]) | Ratio Ki (Homo sapiens [6]) | Ratio Ki [7]
4 | Cc1ccc(-c2cc3[nH]c(=O)n(CCN4CCN(c5ccccc5Cl)CC4)c(=O)c3[nH]2)cc1 | 6.44 | 0.5 | 1 | 0.4 | > 10000 | > 10000 | > 500 | > 500 | > 500

Reference: ChEMBL document CHEMBL1148546, “3-Arylpiperazinylethyl-1H-pyrrolo[2,3-d]pyrimidine-2,4(3H,7H)-dione derivatives as novel, high-affinity and selective alpha(1)-adrenoceptor ligands” (Bioorg Med Chem Lett, 2006)
